Test results from the EternaBench riboswitch data.

Test system: MS2 coat protein
Assay: apparent Kd, MS2 coat protein; higher = weaker binding; RNA-MaP array; FMN 200 µM where present
Outline: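 The titrant was SNAP-549-labelled MS2 coat protein, run from 0.7 or 1.5 nM in doubling steps to 3 µM. It was applied to designs transcribed by stalled E. coli RNA polymerase on Illumina sequencing-chip clusters, without ligand first and then with constant ligand, in 100 mM Tris-HCl pH 7.5, 80 mM KCl, 4 mM MgCl2, BSA, DTT, yeast tRNA and Tween-20. The apparent Kd is the median of filtered per-cluster binding-curve fits, with green signal normalised to red-channel RNA signal and control-cluster median Fmax.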

[1] = designed as: OFF switch for flavin mononucleotide, no ligand
[2] = ligand present: flavin mononucleotide, designed as: OFF switch for flavin mononucleotide
[3] = designed as: ON switch for flavin mononucleotide, no ligand
[4] = ligand present: flavin mononucleotide, designed as: ON switch for flavin mononucleotide

Row | Sequence | apparent Kd [1] [µM] | apparent Kd [2] [µM] | apparent Kd [3] [µM] | apparent Kd [4] [µM]
1 | AAGAAGUCAGGAUAUGCAUGGCGGGACUUGCGUCGUGGCGUGCAGAAGGGACAUGAGGAUCACCCAUGUGGAGG | 0.162 | 0.222 |  | 
2 | AGGAGAAAUGUAGGAUAUGGGCGGAUAUAUGGGCAAAGCGCAUAUAUCCGCCCAGAAGGACAUGAGGAUCACCCAUGUUUCCCU | 0.0111 | 0.0133 |  | 
3 | GACAUGAGGAUCACCCAUGUCCUUCCAGAAGGCUGGCGCGCGAAACCUAAAUCAGUUCCGGGCACAGAGGAUAUGGGCAGUUGG |  |  | 0.0672 | 0.0143
4 | AUCAGCUCGUCAGGAUAUUCGUCACUGCGUCAGCAGUGUGGUAAGAUCACAUGAGGAUCACCCAUGUAGAAGGGACGAGCUGAU | 0.00823 | 0.0192 |  | 
5 | CCAACGUACAAUUUAGAUCUACAUGAGGAUCACCCAUGUACGGAGGAUAUCAGCUCGUUUAGAGCUGAGAAGGCCGAAUUAAUU |  |  | 0.342 | 0.0774
6 | AAUAUGAGCUGGAAUAAACCUGAAACAUGAGGAUCACCCAUGUAGGAUAUCAGCACGAUAAGUGCUGAGAAGGACAACCAGCUC | 0.0146 | 0.0166 |  | 
7 | CUGCUUCCCAGUAUGGGUAUUUUUACAGAAGGCCAGGCACAUGAGGAUCACCCAUGUCAAGUUUUGGAGGAUAUGUUAUUGUCG |  |  | 0.00853 | 0.00472
8 | AGUGUAGAGGUGAAGCGAAUUACUGAGGAUAUGACAUGAGGAUCACCCAUGUACACAUCCUCAGGUCAGAAGGCAGUGGUUCUU | 0.00562 | 0.0048 |  | 
9 | UGUUGUAUUACAGGAUAUCUAUGAUUUUAAUUUAGAGAAGGGUAUUCACAUGAGGAUCACCCAUGUAUAUACGAGGAAGUUGUG |  |  | 0.0512 | 0.0589
10 | CAGUACUGAGGAUAUACAUGAGGAUCACCCAUGUGUUCCAGCUAGGAAACUAGCAAAGGUAGAAGGCAGUACUG | 0.0238 | 0.521 |  | 
11 | UCGUCGUCAGGAUAUUUUGUAUUGCAGAUUUCGCAGUUGCCAAAGAAGGGACAUGAGGAUCACCCAUGUAGUCU | 0.0326 | 0.0422 |  | 
12 | AGACGGAUCCGCGGUCGAUGCUAACUAGAAGGGCAGGUCACAUGAGGAUCACCCAUGUAGUAUAUGUAGGAUAUAGGAAGCGUG |  |  | 0.0952 | 0.0209
13 | AUCCUGCGAGGAUAUACAUAGUGACGUCUGUUAGGUCUCAAACAUGAGGAUCACCCAUGUAGAAGGUGCGUCAC | 0.0194 | 0.0182 |  | 
14 | GGACCACAUCAGGAUAUGACUAGCCUCGGCUAGUCAGAAGGGAUGACAUGAGGAUCACCCAUGUGAUCAGGUCC | 0.0679 | 0.11 |  | 
15 | GCUGGUCGAGGAUAUGCAAUCGUGCUUCGGCACGUAAGAUCACAUGAGGAUCACCCAUGUAGAAGGCGACCAGC | 0.0195 | 0.074 |  | 
16 | AAAAUGCAAGGAUAUACAUGAGGAUCACCCAUGUAGAAGGAAGCGAGGGUUUCCUGCUGUAGAAGGUGCUACAG | 0.023 | 0.0205 |  | 
17 | GUCGUGUAAGGAUAUGCAUCGAGGUAGCGAAUGUUGCAGGUGUAGAAGGUACAUGAGGAUCACCCAUGUAAUGU | 0.0222 | 0.0301 |  | 
18 | UUACCACAUGAGGAUCACCCAUGUCAGGAUAUACUAUUAACUACAUUUUCUUAUUUUAGUAGAAGGGACACUUU | 0.026 | 0.0231 |  | 
19 | AAGAAGUCAGGAUAUCCAUGGCGGCACUUGCGUGGUGGCGUGGAGAAGGGACAUGAGGAUCACCCAUGUAAAGG | 0.149 | 0.173 |  | 
20 | GGUUAAUAUCGAGGAUAUGUCUAGACACAUGAGGAUCACCCAUGUAUGUGUAUAGAAGGCGAUAUUAACAGCAUGUUACAUGCU |  |  | 0.0408 | 0.016
21 | CAGUAGAUCCGAGGAUAUACAAUCCGGAAACGGUACAUGAGGAUCACCCAUGUAGAAGGCGGAUCUACAGGUACUAAAGUACCG | 0.00637 | 0.00959 |  | 
22 | GUUUGUUUUUAGAAGGUGCCGGCGAGAGCCGCAACAUGAGGAUCACCCAUGUGUCGGUGACGACGCAAGGAUAUGGAGGUGGAU |  |  | 0.127 | 0.0778
23 | CUACAUGAGGAUCACCCAUGUGCACGCCAGAUCGGUGUGCGCAGAAGGGCCAUGGAGAAAGCCAGGCAGGAUAUGCAAAGGGCU |  |  | 0.353 | 0.162
24 | CUCGAGUUAGGAUAUUGAACGUAACAAGCGGGAACUCCCGCCAAGAAGGAACAUGAGGAUCACCCAUGUGAAAC | 0.021 | 0.0213 |  | 
25 | AUUUAGAGAGGAUAUAUAAAGUGAAACAUGAGGAUCACCCAUGUAAUUUUAUGGAUGUAAAUAGAAGGCUCAUUUU | 0.0382 | 0.0294 |  | 
26 | UCCUUACUGGUCAGGAUAUACAGUCGCGGGUGGGUGUAGAAGGGACAUGAGGAUCACCCAUGUACGUUGCAGCC | 0.0406 | 0.0409 |  | 
27 | ACCUUACAUGAGGAUCACCCAUGUCAGGAUAUCUCGGGCGGCCAAGGGCCGGCCGCCCAGAGAAGGGACGAGGA | 0.0145 | 0.0137 |  | 
